Rows were chosen to be rich in hits. Some 2.3% of all compounds tested hit in one or more screens of this group.
Scp1 inh: Scp-1 phosphatase inhibitors, primary screen, biochemical, colorimetric, uHTS. Recombinant Scp1, phosphopeptide, malachite green phosphate absorbance. inhibition, % at 20 µM. 340,000 compounds, 0.88% hits. AID 493091, 2011;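 active = inhibition above about 50% at 20 µM, limit read from the data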;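 note: plate controls were DMSO wells with enzyme for no effect and wells lacking enzyme for full effect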
Target sequence (Q9GZU7 76-261 limits assumed): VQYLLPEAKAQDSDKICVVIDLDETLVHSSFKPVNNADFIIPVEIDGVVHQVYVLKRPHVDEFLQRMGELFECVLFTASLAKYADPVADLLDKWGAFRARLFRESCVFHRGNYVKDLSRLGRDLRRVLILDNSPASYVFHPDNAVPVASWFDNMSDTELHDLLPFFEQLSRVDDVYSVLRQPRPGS
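Assay system: SCP-1 catalytic fragment, aa 76-261 | Buffer or medium: Tris acetate buffer pH 5.5 with MgCl2 and Tween-20 | Compound: One concentration, 20 µM, with 1.0% DMSO | Also added: Phospho 17-mer peptide substrate | Signal: Absorbance at 630 nm | Incubation: 45 min enzyme reaction at room temperature | Measure: % inhibition of SCP-1 phosphate liberation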
Rpn11 block: Rpn11 (PSMD14) deubiquitinase inhibitors, primary screen, biochemical, fluorescence polarization, uHTS. 360,000 compounds, 0.59% hits. inhibition, % at 20 µM. human 26S proteasome, Ub4-pepOG fluorescence polarization; 20S core pre-blocked with epoxomicin. 26S proteasome non-ATPase regulatory subunit 14 (Homo sapiens), O00487;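 active = inhibition at 20 µM, scaled to each plate's controls, above about 33%, limit read from the data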
STEP inh: STEP phosphatase inhibitors, primary screen, biochemical, fluorescence intensity, uHTS; Tyrosine-protein phosphatase non-receptor type 5 (Homo sapiens), P54829; recombinant STEP, OMFP fluorogenic substrate; inhibition, % at 20 µM; 360,000 compounds, 0.25% hits;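 active = inhibition at 20 µM, scaled per plate between control wells, above about 37%, limit read from the data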;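 note: 0% = DMSO with enzyme and substrate and 100% = substrate only without enzyme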
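System: isolated STEP enzyme; schedule: 20 min enzyme reaction at room temperature, protected from light; medium: Bis-Tris buffer pH 6.0, 2.5 mM DTT, 0.005% Tween 20; signal: fluorescence, 480/540 nm; dosing: single compound dose of 20 µM, 1% DMSO final; also added: OMFP substrate, 25 µM final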
DNMT1 inh: human DNMT1 methyltransferase inhibitors, primary screen, biochemical, molecular beacon, fluorescence, HinP1I cleavage, uHTS | DNA (cytosine-5)-methyltransferase 1 (Homo sapiens), P26358 | inhibition (reported as % activation of signal), % at 10 µM | 360,000 compounds, 0.83% hits | AID 588458, 2011; in the data active = inhibition above about 50%
LMPTP block: LMPTP phosphatase inhibitors, primary screen, biochemical, fluorescence intensity, uHTS. Low molecular weight phosphotyrosine protein phosphatase (Homo sapiens), P24666. recombinant LMPTP-A, OMFP fluorogenic substrate. inhibition, % at 20 µM. 360,000 compounds, 0.22% hits. AID 651560, 2012;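 active = compounds that cut the enzyme signal by at least half of the control window in the single-dose screen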;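 note: plate controls were DMSO wells with enzyme plus substrate for no effect and substrate without enzyme for full effect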
Target sequence (P24666 whole entry, looked up): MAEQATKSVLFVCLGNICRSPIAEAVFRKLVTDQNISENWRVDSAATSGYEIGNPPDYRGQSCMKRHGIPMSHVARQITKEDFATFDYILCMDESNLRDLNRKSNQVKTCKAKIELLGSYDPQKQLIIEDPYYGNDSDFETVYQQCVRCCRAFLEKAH
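Test system: LMPTP-A phosphatase enzyme; input: 0.625 nM LMPTP-A final; reagent: OMFP substrate, 400 µM final; compound dosing: 20 µM single dose, 3% DMSO; incubation: 50 min dark incubation at room temperature; measured by: endpoint fluorescence intensity from OMFP dephosphorylation; measure: % inhibition relative to no-enzyme and uninhibited control wells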
SUMO1-SIM PPI: modulators of SUMO1 protein-protein interactions, primary screen, biochemical, uHTS; inhibition, % at 20 µM; SUMO1 binding to a labelled peptide, TR-FRET, 1 h; 360,000 compounds, 0.33% hits; in the data active = inhibition above about 37%
Target sequence (P63165 whole entry, looked up): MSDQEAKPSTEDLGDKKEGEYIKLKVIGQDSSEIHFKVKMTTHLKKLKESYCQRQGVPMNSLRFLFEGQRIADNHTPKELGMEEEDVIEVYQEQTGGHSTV
Rpn11 confirm: Rpn11 (PSMD14) deubiquitinase inhibitors, confirmation, biochemical, fluorescence polarization, single concentration | shares compounds with Rpn11 block | purified human 26S proteasome, Ub4-pepOG fluorescence polarization; proteasome pretreated with epoxomicin | inhibition, % at 20 µM | 1,900 compounds, 29% hits
MMP-2 inh: MMP-2 enzyme inhibition, confirmation, counter-screen for RPN11 inhibitor project, biochemical, fluorescence, single concentration | shares compounds with Rpn11 block | recombinant MMP-2, FRET peptide cleavage fluorescence | inhibition, % at 20 µM | 1,900 compounds, 4% hits | AID 602330, 2012;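 note: human MMP-2 activated beforehand with APMA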
Thrombin FP: bovine thrombin protease inhibition, confirmation, counter-screen for Rpn11 inhibitor project, biochemical, fluorescence polarization, single concentration | inhibition, % at 20 µM | 1,900 compounds, 13% hits | AID 602333, 2012 | shares compounds with Rpn11 block | bovine thrombin cleavage of Ub4-pepOG;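 active = mean inhibition at least 40% at 20 µM, or signal 3 deviations below plate average, so some actives read negative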;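 note: plate controls were thrombin with DMSO for no effect and buffer wells lacking thrombin for full effect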
An asterisk follows results filed as active; . = no result shown. Cut-off read from the data, not from the text of the source, unless noted: active = inhibition above about 40%; inactive = the rest.

SMILES	Scp1 inh	Rpn11 block	STEP inh	DNMT1 inh	LMPTP block	SUMO1-SIM PPI	Rpn11 confirm	MMP-2 inh	Thrombin FP
Cc1ccc(/C=C/C(=O)NCc2ccc(S(N)(=O)=O)cc2)o1	0.1	-1.7	-2.0	4.8	-0.6	-0.2	.	.	.
CC(C)(C)c1nnc(NC(=O)C2CC(=O)N(CCc3ccc(F)cc3)C2)s1 (centres undefined)	-2.3	3.7	5.8	-1.8	0.3	5.7	.	.	.
CCCCCN(C(=O)CCC(=O)OCC(=O)N1CCCC(C)C1)c1c(N)n(CCCC)c(=O)[nH]c1=O (centres undefined)	-1.3	-2.6	0.1	1.2	-0.5	2.7	.	.	.
NC(=O)C(=O)N/N=C/c1c2ccccc2cc2ccccc12	2.4	41.1*	-1.4	6.4	0.7	-11.2	11.5	-30.6	-9.1
Cc1cccc(NC(=S)N(C)C)c1C	-10.8	-0.9	-2.6	3.3	-1.4	-3.5	.	.	.
CC(C)C(=O)NNC(=O)c1cc2sccc2s1	0.6	-3.3	2.9	-2.8	0.4	2.4	.	.	.
Cc1ccccc1OCC(=O)Nc1ccc2c(c1)C(=O)N(CCC(=O)O)C2=O	-2.2	-15.6	-1.6	-0.4	0.9	0.3	.	.	.
CCN(Cc1ccc(OC)c(F)c1)C(C)C(=O)Nc1ccc(S(=O)(=O)N2CCCC2)cc1 (centres undefined)	5.8	-4.6	2.8	-7.0	-1.0	7.1	.	.	.
N=c1c(C(=O)NC2CCCCC2)cc2c(=O)n3ccccc3nc2n1Cc1ccc(F)cc1	13.8	51.4*	1.8	-5.3	4.4	-33.2	18.4	-27.6	-90.7
COCCNC(=O)c1c(N)n(CCCn2ccnc2)c2nc3ccccc3nc12	-4.3	40.2*	0.5	38.1	-1.6	37.2	-17.6	-16.8	-14.8
Cc1cc(C(=O)CCC(=O)N(C)CC2COc3ccccc3O2)c(C)s1 (centres undefined)	.	7.3	-1.2	-1.4	1.5	-2.7	.	.	.
Cc1ccc(-c2ccc(/C=C3\SC(N4CCOCC4)=NC3=O)o2)cc1	4.7	59.9*	6.9	-1.7	3.2	-16.9	47.9*	4.0	33.6
CCOC(=O)c1noc(C)c1C(=O)Nc1cccc(F)c1	-9.3	82.7*	-4.6	11.2	-1.5	16.0	-1.0	-41.3	0.8
CCOC(=O)c1c(NC(=O)C2=C(C)NC(=S)NC2c2ccc(F)cc2)sc(C)c1C (centres undefined)	-6.8	10.5	-2.8	-15.6	1.4	-3.3	.	.	.
O=C(/C=C/c1cccs1)Nc1cccc(NC(=O)/C=C/c2cccs2)n1	16.0	45.0*	0.8	-17.4	4.6	-1.4	56.4*	17.7	41.0*
COc1ccc(CCNC(=O)CS(=O)Cc2nc(-c3cccs3)oc2C)cc1OC (centres undefined)	-2.5	119.6*	-0.1	-7.8	-0.9	2.2	11.9	-5.8	12.7
O=C(Nc1nc2ccc(S(=O)(=O)N3CCCCC3)cc2s1)c1cccnc1	2.3	54.1*	0.5	-2.7	2.0	-0.8	6.5	-9.0	-2.0

Source: PubChem
